Results from different studies.
Target: Fibroblast growth factor receptor 4 (FGFR4, Homo sapiens, UniProt P22455)

Compound	test	conditions	remaining binding [%]
F[C@@H]1CCN(c2nccc(-c3cnn4ncccc34)n2)C1	binding	1 µM	100
CN(c1ccnc(CNc2nc(Nc3ccc4c(c3)CC(=O)N4)ncc2C(F)(F)F)n1)S(C)(=O)=O	cell-free assay, competition with immobilised ligand	1 µM	83
c1cnn2ncc(-c3ccnc(N4CCC45COC5)n3)c2c1	binding	1 µM	91
COc1cnc(Nc2cccc(S(N)(=O)=O)c2)nc1N1CCN(c2ccccc2)CC1	binding, competition with immobilised ligand	1 µM	98
CCc1ccccc1C(=O)Nc1n[nH]c2c(C)c(F)c(C3C(C#N)=C(C)N(C)C(C)=C3C#N)cc12	cell-free assay, competition with immobilised ligand	1 µM	100
COc1ccnn2ncc(-c3ccnc(N(C)C)n3)c12	binding	1 µM	100
C[C@H](c1ccc(F)cc1)N(Cc1cccc(C(=O)O)c1)C(=O)c1cnc2ccccc2c1	cell-free assay, competition with immobilised ligand	1 µM	91
CN(c1nccc(-c2cnn3ncccc23)n1)C1CC1	binding	1 µM	99
O=C(NS(=O)(=O)c1ccc(NCC2CCOCC2)c([N+](=O)[O-])c1)c1ccc(N2CCN(Cc3ccc(C(F)(F)F)cc3-c3ccc(Cl)cc3)CC2)cc1Oc1cnc2[nH]ccc2c1	cell-free assay, competition with immobilised ligand	1 µM	96
O=C(c1ccc(Nc2nccc(-c3cc4ccccc4s3)n2)cc1)N1CCC(N2CCCC2)CC1	binding, competition with immobilised ligand	1 µM	99
O=C(Nc1c[nH]nc1C(=O)NC1CCNCC1)c1cc(F)cc(F)c1	binding, competition with immobilised ligand	1 µM	100
C[C@@H]1CCN(c2nccc(-c3cnn4ncccc34)n2)C1	binding	1 µM	100
CCOCCn1cc(C(=O)Nc2ccc(-n3nc(-c4cccnc4)cc3C(F)(F)F)cn2)ccc1=O	cell-free assay, competition with immobilised ligand	1 µM	100
CCN1CCN(Cc2ccc(C(=O)Nc3ccc(C)c(Oc4ccc5c(c4)CC(=O)N5)c3)cc2C(F)(F)F)CC1	binding, competition with immobilised ligand	1 µM	100
CS(=O)(=O)c1cc(C2(NC(=O)c3cncc4c3cnn4-c3ccc(F)cc3)CC2)ccn1	cell-free assay, competition with immobilised ligand	1 µM	74
CN(C)c1nccc(-c2cnn3ncccc23)n1	binding	1 µM	100
c1cncc(-c2cccc(Nc3nccc(NC4CCCCC4)n3)c2)c1	binding, competition with immobilised ligand	10 µM	94
O=C(c1ccc(Nc2ncc(Cl)c(-c3ccc(Cl)s3)n2)cc1)N1CCC(N2CCCC2)CC1	binding, competition with immobilised ligand	1 µM	60
N[C@H]1CCN(c2nccc(-c3cnn4ncccc34)n2)C1	binding	1 µM	100
O=C(NCCCN1CCOCC1)c1ccc(Nc2nccc(-c3cc4ccccc4s3)n2)cc1	binding, competition with immobilised ligand	1 µM	91
COc1cnc(Nc2cccc(S(N)(=O)=O)c2)nc1N1CCN(c2ccccc2)C(=O)C1	binding, competition with immobilised ligand	1 µM	100
C[C@@H]1CN(c2cc(-c3nn(C)c4ccc(OC5(C)CC5)cc34)ncn2)C[C@H](C)O1	cell-free assay, competition with immobilised ligand	1 µM	100
